# Measurements taken from ChEMBL document CHEMBL1124049, “Synthesis and biological characterization of pyridohomotropanes. Structure-activity relationships of conformationally restricted nicotinoids” (J Med Chem, 1988).
# Key:
# [1] = target: Neuronal acetylcholine receptor; assay: Inhibition of [3H]MCC binding to rat brain membranes; format: cell membranes, Membrane
# In short: (§1)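 Membranes from whole rat brain or Torpedo electric organ, homogenized in 30 volumes 0.05 M NaH2PO4 pH 7.0 and spun at 50000g for 30 min. Each tube held 2 mg brain protein or 1 mg electric organ protein, 1 × 10⁻⁹ M radioligand (final), and varied agent concentrations in 0.05 M NaPO4 pH 7.0.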
# [2] = species on record: Rattus norvegicus; assay: Potency for prostration assay, relative to PHT; format: functional
# [3] = target: T1, Acetylcholine receptor (Torpedo californica, UniProt P02710+P02712+P02714+P02718); assay: inhibition of (-)-[3H]nicotine binding to torpedo electroplax membranes; in short: as §1
# [4] = target: T1, Acetylcholine receptor; assay: Inhibition of [3H]MCC binding to torpedo electroplax membranes; in short: as §1
# [5] = species on record: Rattus norvegicus; assay: Effective dose required to produce prostration after injection into rat's fourth ventricle; format: functional
# In short: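 Rats given various doses into the fourth ventricle through chronically implanted cannulae, in 1 μL. Prostration of the limbs was scored, from hind-limb prostration with forelimb weakness up to prostration of all four limbs.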
# [6] = target: Neuronal acetylcholine receptor; assay: Inhibition of (-)-[3H]nicotine binding to rat brain membranes; format: cell membranes, Membrane; in short: as §1
# T1 sequence (P02710 whole entry): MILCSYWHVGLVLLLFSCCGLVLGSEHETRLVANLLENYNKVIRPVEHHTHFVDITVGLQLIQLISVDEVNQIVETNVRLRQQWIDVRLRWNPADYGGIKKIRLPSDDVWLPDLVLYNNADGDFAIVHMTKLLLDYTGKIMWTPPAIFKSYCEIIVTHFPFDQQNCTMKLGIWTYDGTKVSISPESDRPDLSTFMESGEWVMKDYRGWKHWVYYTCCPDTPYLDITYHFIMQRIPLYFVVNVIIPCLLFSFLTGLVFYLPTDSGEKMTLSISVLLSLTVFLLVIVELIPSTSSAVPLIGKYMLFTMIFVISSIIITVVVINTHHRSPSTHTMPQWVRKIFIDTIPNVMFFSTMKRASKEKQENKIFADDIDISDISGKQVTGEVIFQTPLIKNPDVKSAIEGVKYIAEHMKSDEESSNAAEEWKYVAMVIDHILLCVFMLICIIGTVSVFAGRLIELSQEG
# T1 sequence (P02712 whole entry): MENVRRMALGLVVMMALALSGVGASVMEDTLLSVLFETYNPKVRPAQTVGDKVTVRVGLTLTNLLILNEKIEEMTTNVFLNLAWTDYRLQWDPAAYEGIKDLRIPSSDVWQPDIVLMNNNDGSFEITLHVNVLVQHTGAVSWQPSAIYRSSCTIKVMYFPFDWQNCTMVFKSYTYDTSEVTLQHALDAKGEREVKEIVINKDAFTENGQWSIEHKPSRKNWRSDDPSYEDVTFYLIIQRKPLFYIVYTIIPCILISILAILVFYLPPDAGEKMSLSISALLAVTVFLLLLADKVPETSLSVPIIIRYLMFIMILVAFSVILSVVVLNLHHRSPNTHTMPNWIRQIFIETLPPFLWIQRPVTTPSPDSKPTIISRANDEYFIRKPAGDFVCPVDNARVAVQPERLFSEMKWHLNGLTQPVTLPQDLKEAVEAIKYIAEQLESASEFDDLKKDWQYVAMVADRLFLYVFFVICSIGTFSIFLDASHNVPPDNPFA
# T1 sequence (P02718 whole entry): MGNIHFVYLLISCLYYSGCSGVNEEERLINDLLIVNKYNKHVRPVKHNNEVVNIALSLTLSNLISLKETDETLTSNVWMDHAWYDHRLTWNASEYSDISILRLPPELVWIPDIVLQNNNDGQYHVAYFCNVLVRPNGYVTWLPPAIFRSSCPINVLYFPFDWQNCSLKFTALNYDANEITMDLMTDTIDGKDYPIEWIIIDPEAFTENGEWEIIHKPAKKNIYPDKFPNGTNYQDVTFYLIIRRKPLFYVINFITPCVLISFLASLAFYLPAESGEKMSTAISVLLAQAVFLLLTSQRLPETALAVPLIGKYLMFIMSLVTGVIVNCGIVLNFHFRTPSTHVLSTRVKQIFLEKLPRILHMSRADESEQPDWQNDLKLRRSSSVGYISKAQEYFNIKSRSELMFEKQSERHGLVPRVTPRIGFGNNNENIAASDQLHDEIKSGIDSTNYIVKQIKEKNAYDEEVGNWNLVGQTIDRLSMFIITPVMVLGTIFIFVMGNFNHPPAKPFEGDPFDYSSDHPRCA
# T1 sequence (P02714 whole entry): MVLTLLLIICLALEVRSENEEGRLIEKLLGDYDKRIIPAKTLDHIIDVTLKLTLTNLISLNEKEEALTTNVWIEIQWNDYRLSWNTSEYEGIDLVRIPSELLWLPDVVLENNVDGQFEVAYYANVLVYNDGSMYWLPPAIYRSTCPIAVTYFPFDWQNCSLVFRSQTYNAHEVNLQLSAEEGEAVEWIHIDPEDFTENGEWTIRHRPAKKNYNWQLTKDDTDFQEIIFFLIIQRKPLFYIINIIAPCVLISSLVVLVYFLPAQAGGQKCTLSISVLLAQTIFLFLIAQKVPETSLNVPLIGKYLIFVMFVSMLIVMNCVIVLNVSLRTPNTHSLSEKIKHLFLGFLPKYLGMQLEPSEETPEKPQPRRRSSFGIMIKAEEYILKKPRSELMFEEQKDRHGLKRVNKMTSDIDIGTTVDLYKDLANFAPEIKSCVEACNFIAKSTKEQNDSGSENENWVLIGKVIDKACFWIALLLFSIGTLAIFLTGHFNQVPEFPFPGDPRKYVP
SMILES,IC50 [1],Relative potency [2],IC50 [3],IC50 [4],ED50 [5],IC50 [6]
Cc1nccc2c1C1CCC(CC2)N1 (centres undefined),700 nM,0.02,300 nM,300 nM,500 nmol,900 nM
c1cc2c(cn1)C1CCC(CC2)N1 (centres undefined),10 nM,1,1 nM,0.1 nM,10 nmol,5 nM
CN1C2CCc3ccncc3C1CC2 (centres undefined),3000 nM,0.02,800 nM,2000 nM,500 nmol,1000 nM
CN1CCC[C@H]1c1cccnc1 [NICOTINE],–,–,4 nM,1 nM,10 nmol,–
c1cncc([C@@H]2CCCN2)c1 [NORNICOTINE],–,–,100 nM,300 nM,75 nmol,–
